According to ChEMBL document CHEMBL5653631, “A Potent and Selective ULK1 Inhibitor Suppresses Autophagy and Sensitizes Cancer Cells to Nutrient Stress” (iScience, 2018):
Blank lines part the entries; values can stand above or below the compound they belong to.

Legend:
[1] = target: Death-associated protein kinase 3 (Homo sapiens) (UniProt O43293); test: Inhibition of human recombinant DAPK3 at 500 nM in presence of ATP by radiometric assay relative to control
[2] = target: T1, Aurora kinase A (Homo sapiens) (UniProt O14965); test: Inhibition of human recombinant AurA at 500 nM related to control ULK1
T1 sequence (whole entry): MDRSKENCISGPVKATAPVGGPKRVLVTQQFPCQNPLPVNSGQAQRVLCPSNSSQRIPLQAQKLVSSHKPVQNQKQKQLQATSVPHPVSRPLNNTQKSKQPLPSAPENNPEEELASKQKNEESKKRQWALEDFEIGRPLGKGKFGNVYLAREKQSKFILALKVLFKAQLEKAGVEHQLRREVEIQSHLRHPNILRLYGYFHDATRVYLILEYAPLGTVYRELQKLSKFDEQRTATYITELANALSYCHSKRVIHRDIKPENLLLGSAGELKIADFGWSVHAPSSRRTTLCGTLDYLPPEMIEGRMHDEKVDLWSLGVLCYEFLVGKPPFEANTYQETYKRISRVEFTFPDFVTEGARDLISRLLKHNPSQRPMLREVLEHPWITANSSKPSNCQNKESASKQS
Method in brief: (§1)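 Panel of 327 recombinant human kinases, each assayed in vitro by radiometric activity assay in duplicate at a single inhibitor concentration per compound, chosen with reference to its ULK1 inhibition. Activity remaining was expressed as percent of vehicle control, and percent inhibition was calculated as 100 minus percent activity remaining.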

[3] = target: T2, SNF-related serine/threonine-protein kinase (Homo sapiens) (UniProt Q9NRH2); test: Inhibition of human recombinant SNRK at 500 nM in presence of ATP by radiometric assay relative to control
T2 sequence (whole entry): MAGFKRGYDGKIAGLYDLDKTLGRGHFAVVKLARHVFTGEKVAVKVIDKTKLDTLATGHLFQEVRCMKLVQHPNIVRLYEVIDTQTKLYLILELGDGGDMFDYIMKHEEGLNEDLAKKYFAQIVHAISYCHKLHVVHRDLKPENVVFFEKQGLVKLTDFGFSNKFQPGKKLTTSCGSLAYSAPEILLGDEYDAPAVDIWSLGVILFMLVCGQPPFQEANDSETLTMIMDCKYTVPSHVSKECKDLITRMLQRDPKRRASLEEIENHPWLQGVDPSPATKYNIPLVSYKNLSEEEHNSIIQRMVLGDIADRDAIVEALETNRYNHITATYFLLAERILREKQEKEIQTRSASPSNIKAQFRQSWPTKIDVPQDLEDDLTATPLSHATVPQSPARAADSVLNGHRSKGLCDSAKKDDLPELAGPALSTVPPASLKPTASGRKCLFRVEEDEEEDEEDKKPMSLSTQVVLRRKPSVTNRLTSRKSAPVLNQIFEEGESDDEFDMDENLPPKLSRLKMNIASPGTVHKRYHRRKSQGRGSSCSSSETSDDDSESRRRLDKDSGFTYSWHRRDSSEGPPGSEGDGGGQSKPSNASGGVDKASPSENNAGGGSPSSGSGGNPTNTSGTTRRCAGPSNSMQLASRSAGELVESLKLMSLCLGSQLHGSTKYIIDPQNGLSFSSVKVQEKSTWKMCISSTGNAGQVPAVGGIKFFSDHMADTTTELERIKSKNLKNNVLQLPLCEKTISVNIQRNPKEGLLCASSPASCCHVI

[4] = target: T2, SNF-related serine/threonine-protein kinase (Homo sapiens); test: Inhibition of human recombinant SNRK at 15 nM related to control ULK1
Homo sapiens [5] = organism: Homo sapiens; test: Inhibition of human recombinant p70S6K at 40 nM in presence of ATP by radiometric assay relative to control
[6] = target: T3, Serine/threonine-protein kinase A-Raf (Homo sapiens) (UniProt P10398); test: Inhibition of human recombinant ARAF at 40 nM in presence of ATP by radiometric assay relative to control; method in brief: as §1
T3 sequence (whole entry): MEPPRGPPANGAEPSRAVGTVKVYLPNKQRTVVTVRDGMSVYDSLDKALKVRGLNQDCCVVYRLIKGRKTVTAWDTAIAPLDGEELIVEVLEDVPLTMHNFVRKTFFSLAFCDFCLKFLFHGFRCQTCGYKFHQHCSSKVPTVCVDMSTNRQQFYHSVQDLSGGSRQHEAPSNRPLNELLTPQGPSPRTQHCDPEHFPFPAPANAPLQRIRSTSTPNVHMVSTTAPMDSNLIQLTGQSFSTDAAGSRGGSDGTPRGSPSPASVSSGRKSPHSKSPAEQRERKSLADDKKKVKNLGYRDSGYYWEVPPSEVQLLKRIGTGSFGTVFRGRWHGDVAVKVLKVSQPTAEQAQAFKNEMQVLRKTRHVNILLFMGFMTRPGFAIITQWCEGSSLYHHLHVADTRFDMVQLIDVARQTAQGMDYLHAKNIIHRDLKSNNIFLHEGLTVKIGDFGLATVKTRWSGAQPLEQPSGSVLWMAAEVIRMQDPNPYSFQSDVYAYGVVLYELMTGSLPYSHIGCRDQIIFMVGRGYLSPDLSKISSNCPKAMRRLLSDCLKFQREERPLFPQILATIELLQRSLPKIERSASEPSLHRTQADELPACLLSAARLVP

Homo sapiens [7] = organism: Homo sapiens; test: Inhibition of human recombinant KHS1 at 40 nM in presence of ATP by radiometric assay relative to control
[8] = target: T4, Tyrosine-protein kinase ITK/TSK (Homo sapiens) (UniProt Q08881); test: Inhibition of human recombinant ITK at 40 nM related to control ULK1
T4 sequence (whole entry): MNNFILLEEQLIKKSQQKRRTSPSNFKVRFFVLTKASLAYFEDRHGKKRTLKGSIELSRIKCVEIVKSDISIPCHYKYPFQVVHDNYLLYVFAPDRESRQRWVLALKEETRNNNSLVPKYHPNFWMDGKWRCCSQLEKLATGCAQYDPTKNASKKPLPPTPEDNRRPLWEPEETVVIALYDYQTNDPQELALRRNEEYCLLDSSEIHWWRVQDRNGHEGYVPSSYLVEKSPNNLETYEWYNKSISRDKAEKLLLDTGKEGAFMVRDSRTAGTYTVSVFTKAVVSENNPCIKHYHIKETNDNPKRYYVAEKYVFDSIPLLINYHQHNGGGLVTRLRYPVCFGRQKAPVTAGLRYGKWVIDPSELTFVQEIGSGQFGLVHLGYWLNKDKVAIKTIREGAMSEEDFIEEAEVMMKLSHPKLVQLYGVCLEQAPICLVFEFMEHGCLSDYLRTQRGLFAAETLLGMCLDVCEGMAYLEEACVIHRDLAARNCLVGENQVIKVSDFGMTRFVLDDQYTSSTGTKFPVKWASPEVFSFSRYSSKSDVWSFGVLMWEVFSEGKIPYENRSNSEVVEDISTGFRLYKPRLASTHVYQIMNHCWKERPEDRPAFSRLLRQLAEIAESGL

[9] = target: Activated CDC42 kinase 1 (Homo sapiens) (UniProt Q07912); test: Inhibition of human recombinant ACK at 40 nM related to control ULK1
Method in brief: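 Radiometric activity assays in a panel of 327 human recombinant kinases, each run in duplicate at one inhibitor concentration. Activity remaining is expressed as percent of vehicle control, and percent inhibition is calculated as 100% minus percent activity remaining.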

Sequence of Death-associated protein kinase 3 (Homo sapiens) (O43293 whole entry, looked up): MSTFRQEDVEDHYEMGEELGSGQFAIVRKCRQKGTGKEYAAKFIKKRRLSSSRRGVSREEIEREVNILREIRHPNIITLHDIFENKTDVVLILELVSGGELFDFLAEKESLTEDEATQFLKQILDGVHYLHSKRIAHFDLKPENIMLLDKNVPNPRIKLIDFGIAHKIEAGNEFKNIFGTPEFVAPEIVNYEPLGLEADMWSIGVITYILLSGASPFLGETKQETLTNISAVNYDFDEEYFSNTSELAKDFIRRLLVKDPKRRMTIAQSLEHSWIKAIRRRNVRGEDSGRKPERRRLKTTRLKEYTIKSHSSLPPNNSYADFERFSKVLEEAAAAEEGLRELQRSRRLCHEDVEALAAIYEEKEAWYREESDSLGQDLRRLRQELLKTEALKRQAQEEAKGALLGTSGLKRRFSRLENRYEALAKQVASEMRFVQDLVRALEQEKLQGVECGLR
Sequence of Activated CDC42 kinase 1 (Homo sapiens) (Q07912 whole entry, looked up): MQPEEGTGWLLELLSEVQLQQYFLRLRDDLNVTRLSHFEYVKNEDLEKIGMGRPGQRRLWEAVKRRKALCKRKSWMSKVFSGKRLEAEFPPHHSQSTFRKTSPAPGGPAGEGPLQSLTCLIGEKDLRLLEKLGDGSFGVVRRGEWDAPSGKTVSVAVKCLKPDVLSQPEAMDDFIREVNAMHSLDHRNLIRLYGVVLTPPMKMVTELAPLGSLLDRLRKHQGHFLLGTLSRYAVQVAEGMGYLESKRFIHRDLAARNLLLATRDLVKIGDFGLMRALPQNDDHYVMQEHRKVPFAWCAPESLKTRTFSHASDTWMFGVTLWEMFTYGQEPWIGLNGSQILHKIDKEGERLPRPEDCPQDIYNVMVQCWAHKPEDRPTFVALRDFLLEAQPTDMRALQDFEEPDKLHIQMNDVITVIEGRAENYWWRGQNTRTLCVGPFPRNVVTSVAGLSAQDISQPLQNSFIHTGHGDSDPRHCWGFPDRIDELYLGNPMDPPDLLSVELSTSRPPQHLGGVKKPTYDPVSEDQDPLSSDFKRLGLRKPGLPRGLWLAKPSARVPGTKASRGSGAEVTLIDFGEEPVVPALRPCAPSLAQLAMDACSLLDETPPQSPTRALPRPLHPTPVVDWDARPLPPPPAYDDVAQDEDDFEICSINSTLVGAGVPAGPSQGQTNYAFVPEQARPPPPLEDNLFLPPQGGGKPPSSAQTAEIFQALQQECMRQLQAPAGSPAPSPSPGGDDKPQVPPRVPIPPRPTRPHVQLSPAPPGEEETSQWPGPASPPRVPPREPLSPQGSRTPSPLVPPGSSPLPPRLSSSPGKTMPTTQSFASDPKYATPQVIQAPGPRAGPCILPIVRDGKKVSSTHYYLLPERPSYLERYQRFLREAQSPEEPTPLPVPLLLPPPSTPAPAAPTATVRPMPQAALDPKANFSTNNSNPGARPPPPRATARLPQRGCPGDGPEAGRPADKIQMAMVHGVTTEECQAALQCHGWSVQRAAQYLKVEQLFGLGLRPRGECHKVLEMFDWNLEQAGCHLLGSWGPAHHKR

fold change (FC) [2]: 1.08 | inhibition [3]: 0%
Compound: CNC(=O)c1ccccc1Oc1nc(Nc2cc(OC)c(OC)c(OC)c2)ncc1Br
inhibition [1]: 10%

fold change (FC) [4]: 0.09
Compound: CC(C)[C@H](NC(=O)c1cc(-c2cnn3cc(-c4ccc(OCCN5CCCCC5)cc4)cnc23)cs1)C(F)(F)F

inhibition (Homo sapiens [5]): 2% | inhibition [6]: 0% | inhibition (Homo sapiens [7]): 0% | fold change (FC) [8]: 0 | fold change (FC) [9]: 0.23
Compound: O=C(N[C@@H](C1CC1)C(F)(F)F)c1cc(-c2cnn3cc(-c4ccc(F)cc4)cnc23)cs1
